This passage reports inhibition of growth, IC50 and Activity results from ChEMBL document CHEMBL1152668, “Synthesis, reactivity and biological evaluation of novel halogenated tripentones” (Bioorg Med Chem, 2009).

Data set [1] relates to KB. In words: Growth inhibition of human KB cells at 1 uM after 72 hrs by MTS assay. It counts as functional. The note with it: read-out: GI.
For data set [2], the system named is KB. In words: Growth inhibition of human KB cells at 10 uM after 72 hrs by MTS assay. It counts as functional. The settings on record: read-out: GI.
The next data set has as its system L1210. In words: Cytotoxicity against mouse L1210 cells after 72 hrs by MTS assay. The note with it: L1210, 72 h. It counts as functional, cell-based. (Formazan colour is commonly taken as a measure of viable cells.)
Data set [3] has as its system KB. In words: Cytotoxicity against human KB cells at 0.05 to 1000 nM after 72 hrs by MTS assay. Type of data set: functional, cell-based. The procedure, abridged:
(§1)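 Cells maintained in D-MEM with 10% fetal calf serum, penicillin, streptomycin and fungizone under 5% CO2. Plated in 96-well plates and dosed 24 h later with compound in DMSO, 0.05 nM to 1 µM, with 1% DMSO vehicle controls. After 72 h, MTS added for 3 h at 37 °C and A490 read. Inhibition = (1 − OD treated/OD control)×100; IC50 from separate duplicates.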

For a further data set, the system named is MRC5. In words: Cytotoxicity against human MRC5 cells at 0.05 to 1000 nM after 72 hrs by MTS assay. The settings on record: mrc5, 72 h, 1 µM. It counts as cell-based. The essentials:
as §1

Another data set has as its system HCT-116. In words: Cytotoxicity against human HCT116 cells at 0.05 to 1000 nM after 72 hrs by MTS assay. It counts as functional, cell-based. The essentials:
(§2)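 Cultured in RPMI medium under 5% CO2, then seeded in 96-well plates and treated 24 h later with DMSO solutions at 0.05 nM–1 µM, with 1% DMSO vehicle controls. After 72 h exposure, MTS incubated 3 h at 37 °C and absorbance read at 490 nm. Inhibition = (1 − OD490 treated/OD490 control)×100; IC50 from separate duplicate experiments.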

The subject of a further data set is MCF7. In words: Cytotoxicity against human MCF7 cells at 0.05 to 1000 nM after 72 hrs by MTS assay. It counts as functional, cell-based. The essentials: as §2
Another data set deals with HL-60. In words: Cytotoxicity against human HL60 cells at 0.05 to 1000 nM after 72 hrs by MTS assay. It counts as functional, cell-based. The essentials: as §2
The next data set concerns Vero. In words: Cytotoxicity against african green monkey Vero cells at 0.05 to 1000 nM after 72 hrs by MTS assay. It counts as cell-based. The note with it: chlorocebus sabaeus, 1 µM. The essentials: as §1
For another data set, the system named is HCT-15. In words: Cytotoxicity against human HCT15 cells at 0.05 to 1000 nM after 72 hrs by MTS assay. Type of data set: functional, cell-based. The procedure, abridged:
as §2

Structures are written as SMILES. Active and inactive are the calls of the source. The rule behind the calls is not given here.

Turning to `COc1ccc(-c2csc3c2-n2cc(-c4ccc(OC)c(OC)c4)cc2C3=O)cc1O`, in the data set with KB [1], the inhibition of growth at 1 µM was determined as 15%. Also, the inhibition of growth at 10 µM with KB [2] was 97%.

As a reminder, the IC50 is the concentration that inhibits the measured activity by half. Compound `COc1ccc(-c2cc3n(c2)-c2c(-c4ccc(OC)c(O)c4)csc2C3=O)cc1` displayed an IC50 in the data set with L1210 of 0.113 µM. For the same compound, the inhibition of growth at 1 µM in the data set with KB [1] was determined as 94%. Also, the inhibition of growth at 10 µM in the data set on KB [2] is 98%.

For the compound `COc1ccc(-c2cc3n(c2)-c2c(-c4ccc(OC)c(O)c4)csc2C3=O)cc1O`, the inhibition of growth at 1 µM in the data set on KB [1] is 15%. The inhibition of growth at 10 µM with KB [2] was 90%.

As to `COc1ccc(-c2csc3c2-n2cc(-c4cccnc4)cc2C3=O)cc1O`, the inhibition of growth at 1 µM in the data set with KB [1] is 20%. In addition, the inhibition of growth at 10 µM with KB [2] amounted to 64%.

Take `COC(=O)/C=C/c1cc2n(c1)-c1c(-c3ccc(OC)c(O)c3)csc1C2=O`: the inhibition of growth at 1 µM in the data set on KB [1] came out at 3%. For the same compound, in the data set with KB [2], the inhibition of growth at 10 µM worked out at 1%.

As for `COc1ccc(-c2csc3c2-n2cc(Br)cc2C3=O)cc1O`, the IC50 in the data set on L1210 is 0.017 µM. Further, the inhibition of growth at 1 µM with KB [1] came out at 94%. For the same compound, the inhibition of growth at 10 µM with KB [2] amounted to 94%.

`COc1ccc(-c2csc3c2-n2cccc2C3=O)cc1O`: 0.004 µM corresponded to half-maximal inhibition with L1210 (IC50). The result with KB [3], in the data set with HCT-116, with MCF7, with HL-60 and in the data set with HCT-15 was Active. Besides, the Activity entry with MRC5 and in the data set on Vero was “Non-toxic” each time. The inhibition of growth at 1 µM in the data set with KB [1] stood at 86%. For the same compound, in the data set with KB [2], the inhibition of growth at 10 µM stood at 86%.

Consider `COc1ccc(-c2csc3c2-n2cc(-c4cc(OC)c(OC)c(OC)c4)cc2C3=O)cc1O`, for which, in the data set on KB [2], the inhibition of growth at 10 µM is 35%.
